Hits are enriched below; roughly 1.5% of the tested compounds scored in any of these assays.
CCR6 antag: CCR6 receptor antagonists, primary screen, cell-based, CHO-K1, luminescence, beta-arrestin, uHTS; C-C chemokine receptor type 6 (Homo sapiens), P51684; CHO-K1 CCR6 PathHunter beta-arrestin, CCL20-stimulated; inhibition, % at 20 µM; 340,000 tested, 0.49% active; AID 493098, 2011;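 active means compounds whose inhibition of the agonist-driven luminescence signal at 20 µM reaches about 50%, limit read from the data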;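 further: cells stimulated with CCL20 at 14 nM final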
Target sequence (P51684 whole entry, looked up): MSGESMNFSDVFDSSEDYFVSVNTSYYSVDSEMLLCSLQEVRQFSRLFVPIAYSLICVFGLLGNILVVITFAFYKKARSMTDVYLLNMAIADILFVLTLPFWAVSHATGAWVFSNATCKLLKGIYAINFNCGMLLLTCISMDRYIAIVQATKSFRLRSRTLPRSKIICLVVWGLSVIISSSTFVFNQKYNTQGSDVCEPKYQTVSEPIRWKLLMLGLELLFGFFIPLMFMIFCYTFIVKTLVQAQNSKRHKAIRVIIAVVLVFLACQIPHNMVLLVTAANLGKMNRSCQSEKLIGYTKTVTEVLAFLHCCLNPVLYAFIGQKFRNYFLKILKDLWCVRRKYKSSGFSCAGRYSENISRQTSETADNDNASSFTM
m5-HT2A agonist: mouse Htr2a agonists via beta-arrestin recruitment, primary screen, cell-based, luminescence; 5-hydroxytryptamine receptor 2A (Mus musculus), P35363; CHO-K1 mHTR2A beta-arrestin complementation; percent of 30 µM serotonin response; activation, % at 7.6 µM; 360,000 tested, 0.66% active; AID 624169, 2012;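 active means activation above a run cutoff, the mean activation of all tested compounds plus 3 SD, cut at about 14% in these data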
NTR1 ag: agonists of human NTR1, primary screen, imaging, U2OS cells, beta-arrestin-GFP, high content. 330,000 tested, 0.17% active. activation, % at 20 µM. NTR1-U2OS beta-arrestin-GFP spot imaging, agonist mode;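 active means activation at or above 40% of the spot to cytoplasm intensity ratio, with at least 20 cells analyzed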
APJ agonist: agonists of human apelin receptor APJ, primary screen, CHO-K1 cells, PathHunter beta-arrestin, luminescence | 0% DMSO wells, 100% apelin | P35414 | 330,000 tested, 0.11% active | activation, % at 20 µM;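 active means activation more than six SD over the plate average, tested at 20 µM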
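Assay system – PathHunter CHO-K1 APJ (AGTRL-1) beta-arrestin reporter cells · Compound – one dose, 20 µM compound, 1% DMSO · Timing – compound 90 min 25 °C, reagent 1 h · Measured by – luminescence from split beta-galactosidase complementation, Galacton Star/Emerald II substrate · Measure – beta-arrestin recruitment to APJ as agonist activity, luminescent signal · Benchmarks – DMSO vs Apelin-13 10 nM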
CXCR6 inh: CXCR6 receptor inhibitors, primary screen, cell-based, beta-arrestin, luminescence, CHO-K1 PathHunter, 1536-well; inhibition, % at 20 µM; 360,000 tested, 0.36% active; C-X-C chemokine receptor type 6 (Homo sapiens), O00574; in the data active means inhibition above about 34%, passing the limit was not always enough;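 further: antagonist mode with CXCL16 agonist at 10 nM final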
APJ antagonist: antagonists of human apelin receptor APJ, primary screen, CHO-K1 cells, beta-arrestin complementation, luminescence; inhibition, % at 20 µM; 330,000 tested, 0.32% active;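 active means inhibition above about 40% at 20 µM, limit read from the data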;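 further: cells challenged with 10 nM apelin-13 agonist together with compound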
NTR1 ag confirm: NTR1 agonists, single-dose retest, confirmation, imaging, U2OS cells, beta-arrestin-GFP, single concentration | NTR1-U2OS beta-arrestin-GFP translocation imaging | AID 504550, 2011 | 480 tested, 38% active | shares compounds with NTR1 ag | activation, % at 20 µM;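 active means mean activation at 20 µM of at least 40%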
Hits are given with their value; – = inactive; · = no result shown.

SMILES | CCR6 antag | m5-HT2A agonist | NTR1 ag | APJ agonist | CXCR6 inh | APJ antagonist | NTR1 ag confirm
CC(C)(C)OC(=O)N[C@@H](Cc1ccccc1)c1nnc(S(=O)(=O)Cc2ccccc2)o1 | · | · | – | – | · | – | ·
Cc1nc(N/N=C/c2ccccn2)sc1C | – | · | · | · | · | · | ·
COc1ccc(C2=CCC3CCCCN3C2)cc1OC (centres undefined) | – | – | – | – | – | – | ·
O=C(Nc1ccc(-c2csc(-c3ccccc3)n2)cc1)c1ccccc1Cl | – | – | – | – | – | – | ·
CCOc1ccc(OCCN2C(=O)c3ccccc3C2=O)cc1 | – | – | – | – | – | – | ·
COc1ccccc1N1CCN(Cc2ccsc2)CC1 | – | – | – | – | – | – | ·
Cn1c2ccccc2c2cc([N+](=O)[O-])ccc21 | – | – | – | – | – | – | ·
CC[C@@H]1C/C=C\Cc2ccccc2[C@H](C(=O)C[C@@H](O)CC(C)=O)OC1=O | – | – | – | – | – | – | ·
COCCCn1c(SCc2cccc(C(F)(F)F)c2)nc2cc(OC)c(OC)cc2c1=N | – | – | 59.8 | – | – | – | –
COc1ccc(C)cc1NC(=O)Nc1ccc(C(=O)N2CCCC2)cc1 | – | – | – | – | – | – | ·
COc1ccccc1NC(=O)Nc1nc(C(N)Cc2ccc(C(F)(F)F)cc2)cs1 (centres undefined) | · | – | · | · | – | · | ·
CCCSc1sc(C(=O)OC)c(-c2cccs2)c1C#N | – | · | – | – | · | – | ·
O=C(NCc1ccccc1)c1nncc(-c2ccccc2)n1 | – | – | – | – | – | – | ·
CCCCCCOc1ccc(/C(C)=N/NC2=NCCN2)cc1[N+](=O)[O-] | – | – | 41.1 | – | – | – | 46.4
C[C@H](NC(=O)COc1ccccc1)C(=O)OCC(=O)c1cc2ccccc2o1 | 76.0 | – | · | · | 48.0 | · | ·
CCCCn1c(N)c(N(CCOC)C(=O)c2sc3cc(F)ccc3c2Cl)c(=O)[nH]c1=O | – | – | – | – | – | – | ·
NS(=O)(=O)c1ccc(CCNC(=O)c2cccc(S(=O)(=O)N3CCc4ccccc43)c2)cc1 | · | – | · | · | – | · | ·
O=C(NNc1c2ccccc2nc2ccccc12)c1ccccc1O | – | – | 49.5 | – | – | – | –
CCOc1cccc(C2/C(=C(/O)c3ccc4c(c3)CC(C)O4)C(=O)C(=O)N2Cc2cccnc2)c1 (centres undefined) | – | – | – | – | – | – | ·
COc1cccc(OC)c1C(=O)Oc1ccc2c(c1)O/C(=C\c1ccncc1)C2=O | – | – | 51.5 | – | – | – | 56.2
COc1ccc(Cn2c(SCc3ccc(C)cc3)nc3cc(OC)c(OC)cc3c2=N)cc1Cl | – | – | 54.2 | – | – | – | 63.7
Cc1cc(N2CCOCC2)ccc1/C=C\[N+](=O)[O-] | 56 | – | 40 | – | – | – | 77
CCCN(CCC)C(=O)c1cc([N+](=O)[O-])cc2c1-c1ccc([N+](=O)[O-])cc1C2=C(C#N)C#N | 66 | · | – | – | · | – | ·
COc1cccc(/C=C/C(=O)c2cccc([N+](=O)[O-])c2)c1OC | – | – | 58.7 | – | – | – | 59.0
CCCCn1c(N)c(-c2nc3ccccc3s2)c2c([N+](=O)[O-])nn(C)c(=O)c21 | – | – | 61 | – | – | – | –
SMILES | CCR6 antag | m5-HT2A agonist | NTR1 ag | APJ agonist | CXCR6 inh | APJ antagonist | NTR1 ag confirm
O=C(NCc1cccc(C(F)(F)F)c1)N1CCN(S(=O)(=O)c2ccccc2F)CC1 | – | – | – | – | – | – | ·
COc1ccc(Cn2c(-c3ccc(C)cc3)nc3c(c(=O)c4ccccc4n3C)c2=O)cc1 | – | – | 41 | – | – | – | –
COc1cc(/C=N/N=C2/C(=O)Nc3ccccc32)cc(OC)c1O | 61 | – | – | – | – | – | ·
Cn1nnc2cc(C(=O)N3CCN(c4ccccn4)CC3)ccc21 | – | – | – | – | – | – | ·
Cc1cccc(-c2nc(Nc3cccc(O)c3)c3ccccc3n2)c1 | – | – | 53.2 | – | – | – | –
CC1=C(C(=O)OC2CCCCCCC2)C(c2cc3c(cc2Br)OCO3)CC(=O)N1 (centres undefined) | – | – | 44 | – | – | – | 42
COc1ccc(/C=C/C(=O)OCC(=O)Nc2ccc3[nH]c(=O)[nH]c3c2)cc1OC | – | – | – | – | – | – | ·
CCN=C1SC(CC(=O)NC2CCCCC2)C(=O)N1CC (centres undefined) | – | – | – | – | – | – | ·
O=C(Nc1ccc(-c2noc(CCc3ccccc3)n2)cc1)c1cccnc1 | – | – | 66.7 | – | – | – | –
CN(CC(=O)Nc1ccc(F)cc1)C(=O)CN1C(=O)NC2(CCCCC2)C1=O | – | – | – | – | – | – | ·
COC(=O)Cc1c(C)c2ccc(OCC(=O)NC3CCS(=O)(=O)C3)cc2oc1=O (centres undefined) | – | – | – | – | – | – | ·
COc1ccccc1/C=C1\CCC(C2CCCC2)C1=O (centres undefined) | – | – | – | – | – | – | ·
O=C(CN1c2ccccc2Sc2ccccc21)NNC(=S)Nc1ccc(Cl)cc1Cl | – | – | – | – | – | – | ·
C=CCSC1=N/C(=C\c2ccc3c(c2)OCO3)C(=O)S1 | – | – | – | – | – | – | ·
COc1ccc(Cn2c(SCc3cc(C)ccc3C)nc3cc(OC)c(OC)cc3c2=N)cc1 | – | – | 48.2 | – | – | – | –
CC(C)(C)OC(=O)COc1cc(OCC(=O)OC(C)(C)C)c2c(=O)cc(-c3ccccc3)oc2c1 | – | – | 52.6 | – | – | – | –
CCOC(=O)CCCCCC(=O)Nc1ccc2c(c1)C(=O)N([C@@H](C)CO)C[C@@H](C)[C@H](CN(C)C(=O)c1ccncc1)OCCCC[C@H](C)O2 | · | – | · | · | – | · | ·
COc1ccccc1C(=O)N/C(N)=N/c1nc2ccccc2o1 | 75 | – | – | – | – | – | ·
C[C@H]1C=CC(=O)O[C@H]1c1ccccc1 | – | – | 40.9 | – | – | – | –
COc1ccccc1C1=NOC(Cn2c(NCCOCCO)nc3c2c(=O)n(C)c(=O)n3C)C1 (centres undefined) | – | – | – | – | – | – | ·
COc1ccc(NC(=O)[C@H](C)NC(=O)C2CCN(S(=O)(=O)c3ccc(C)cc3)CC2)cc1 | – | – | – | – | – | – | ·
O=C(C1=C[C@@H](c2csc3ccccc23)C[C@@H](OCCCCO)O1)N1CCN(Cc2ccc3c(c2)OCO3)CC1 | – | 35.3 | – | – | – | – | ·

Screening results deposited in PubChem BioAssay by several laboratories.
